Data published in ChEMBL document CHEMBL1159338, “New dimeric naphthopyrones from Aspergillus niger” (J Nat Prod, 2003).
Activity calls are given as the source filed them. The calls are words filed in the database; no cut-off is given here.

Assays:
[1] = target: DNA polymerase I, thermostable (Thermus aquaticus) (UniProt P19821); test: Inhibition of Taq polymerase in RNase treated human HT1080 cells at 100 ug/mL by PCR; assay type: cell-based; details: HT-1080
[2] = target: Telomerase reverse transcriptase (Homo sapiens) (UniProt O14746); test: Inhibition of human telomerase activity by TRAP assay; details: concentration not given here
How it was run: (§1)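 TRAP format: DMSO-dissolved samples in a 50 µL mix with HT1080 cell extract, pH 8.3 Tris-HCl/KCl/MgCl2/EGTA/Tween 20 buffer, TS primer, 50 µM each dNTP, 2 U Taq and [32P]dCTP; CX primer held under wax. Extension ran 30 min at 23 °C, then 90 °C for 90 s and 31 PCR cycles. Products were bound to DE-51 paper and scintillation-counted. Inhibition was taken relative to DMSO, minus RNase-treated extract background.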

[3] = target: Telomerase reverse transcriptase (Homo sapiens) (UniProt O14746); test: Inhibition of human telomerase activity at 100 ug/mL by TRAP assay; how it was run: as §1

Sequence of Telomerase reverse transcriptase (Homo sapiens) (O14746 whole entry): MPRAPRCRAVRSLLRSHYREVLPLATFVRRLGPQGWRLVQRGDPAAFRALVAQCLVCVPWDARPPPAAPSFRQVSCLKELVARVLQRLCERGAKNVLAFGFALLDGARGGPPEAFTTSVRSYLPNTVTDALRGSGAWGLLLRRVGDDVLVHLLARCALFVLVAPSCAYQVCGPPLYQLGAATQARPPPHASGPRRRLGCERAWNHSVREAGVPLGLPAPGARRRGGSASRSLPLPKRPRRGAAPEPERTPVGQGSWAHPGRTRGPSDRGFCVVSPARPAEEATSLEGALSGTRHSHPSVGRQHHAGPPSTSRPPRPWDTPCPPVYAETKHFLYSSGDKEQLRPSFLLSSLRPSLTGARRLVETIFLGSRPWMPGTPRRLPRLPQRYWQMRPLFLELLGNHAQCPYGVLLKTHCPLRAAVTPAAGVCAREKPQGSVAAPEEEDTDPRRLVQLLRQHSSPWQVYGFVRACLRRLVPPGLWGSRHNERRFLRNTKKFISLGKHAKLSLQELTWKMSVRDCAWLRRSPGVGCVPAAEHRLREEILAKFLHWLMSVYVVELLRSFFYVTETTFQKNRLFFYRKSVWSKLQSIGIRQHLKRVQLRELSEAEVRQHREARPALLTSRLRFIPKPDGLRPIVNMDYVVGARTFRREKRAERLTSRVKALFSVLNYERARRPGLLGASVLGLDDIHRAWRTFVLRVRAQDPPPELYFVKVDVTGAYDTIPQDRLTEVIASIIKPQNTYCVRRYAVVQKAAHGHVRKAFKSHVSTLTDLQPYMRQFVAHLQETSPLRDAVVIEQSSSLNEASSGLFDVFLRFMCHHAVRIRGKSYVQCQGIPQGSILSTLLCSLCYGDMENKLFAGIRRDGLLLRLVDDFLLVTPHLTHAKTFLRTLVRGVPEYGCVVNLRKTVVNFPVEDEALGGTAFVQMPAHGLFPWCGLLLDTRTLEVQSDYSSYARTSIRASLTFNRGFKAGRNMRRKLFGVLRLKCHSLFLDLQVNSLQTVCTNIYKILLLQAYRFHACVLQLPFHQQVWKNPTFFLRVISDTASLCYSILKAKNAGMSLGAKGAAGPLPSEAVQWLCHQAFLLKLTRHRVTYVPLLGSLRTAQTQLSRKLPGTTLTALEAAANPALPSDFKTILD
Sequence of DNA polymerase I, thermostable (Thermus aquaticus) (P19821 whole entry): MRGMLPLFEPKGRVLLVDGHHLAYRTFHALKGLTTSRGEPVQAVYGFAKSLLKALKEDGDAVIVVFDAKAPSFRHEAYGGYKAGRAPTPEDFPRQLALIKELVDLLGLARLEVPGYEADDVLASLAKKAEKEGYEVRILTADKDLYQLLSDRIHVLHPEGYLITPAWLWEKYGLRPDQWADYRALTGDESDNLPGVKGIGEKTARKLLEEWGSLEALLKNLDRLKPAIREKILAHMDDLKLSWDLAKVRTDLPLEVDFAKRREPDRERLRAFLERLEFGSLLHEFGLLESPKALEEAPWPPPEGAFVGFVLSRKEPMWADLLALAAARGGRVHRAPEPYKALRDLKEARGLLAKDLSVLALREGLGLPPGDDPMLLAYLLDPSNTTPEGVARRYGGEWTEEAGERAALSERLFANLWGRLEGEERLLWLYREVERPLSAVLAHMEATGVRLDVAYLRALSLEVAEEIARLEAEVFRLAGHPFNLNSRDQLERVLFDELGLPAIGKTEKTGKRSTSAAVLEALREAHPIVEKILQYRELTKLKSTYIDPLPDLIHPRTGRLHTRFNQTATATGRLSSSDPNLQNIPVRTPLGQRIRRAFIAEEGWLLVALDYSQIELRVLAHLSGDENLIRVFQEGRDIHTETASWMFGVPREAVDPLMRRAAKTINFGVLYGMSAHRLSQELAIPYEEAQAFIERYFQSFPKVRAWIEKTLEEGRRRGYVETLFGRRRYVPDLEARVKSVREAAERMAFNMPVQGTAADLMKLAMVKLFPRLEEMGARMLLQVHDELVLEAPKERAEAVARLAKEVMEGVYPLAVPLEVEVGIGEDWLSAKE

Row | Structure (SMILES) | inhibition [1] [%] | inhibition [2] [%] | Activity [3]
1 | COc1cc(OC)c2c(O)c3c(=O)cc(C)oc3c(-c3c(O)cc4cc(O)c5c(=O)cc(C)oc5c4c3OC)c2c1 | 40 | 41 | inactive
2 | COc1cc(OC)c2c(O)c3c(=O)cc(C)oc3c(-c3c(OC)cc4cc(O)c5c(=O)cc(C)oc5c4c3OC)c2c1 | 40 | 40 | inactive

Results, then the compound that gave them:

Row | inhibition [1] [%] | inhibition [2] [%] | Activity [3] | Structure (SMILES)
3 | 49 | 52 | inactive | COc1cc(OC)c2c(O)c3c(=O)cc(C)oc3c(-c3c(OC)cc4cc5oc(C)cc(=O)c5c(O)c4c3OC)c2c1
4 |  |  | inactive | COc1cc(OC)c2c(c1)c(-c1c(OC)cc3cc4oc(C)cc(=O)c4c(O)c3c1OC)c(O)c1c(=O)cc(C)oc12
5 |  |  | inactive | COc1cc(OC)c2c(c1)c(-c1c(OC)cc3cc(O)c4c(=O)cc(C)oc4c3c1OC)c(O)c1c(=O)cc(C)oc12
